Molecules are shown by their SMILES. Unmarked numbers belong to inactive results. Inconclusive results are not listed. Calls of active or inactive are those of the source.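 Rule for the calls, unless noted: active = viability at or below 27.92% in each of two runs, the all-compound median minus 4 SD; inconclusive = no clear call, values can overlap the other calls; inactive = the rest.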

The nature of experiment [1]: OD615 S. cerevisiae growth inhibition, permissive medium, pilot counter-assay, permissive growth control for S. cerevisiae lifespan shortening project (AID 705;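 active = growth inhibition above 25% in both replicates, a cutoff set 3 SD above the mean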). Conditions: OD615, 24 h, at 10 µM, active compounds read high. An outline of the steps: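 assay system = Saccharomyces cerevisiae strain carrying genetically modified DeaD replicative-lifespan system | medium = SC raffinose/galactose permissive medium | dosing = 10 µM single dose, 0.25% DMSO | schedule = 24 h compound exposure at 30 °C after 4 h pre-growth | measured by = OD at 615 nm | read-out basis = growth inhibition from lowered OD615 after 24 h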

Experiment [2] in a line: Restrictive medium S. cerevisiae growth inhibition, OD615, pilot screen of yeast lifespan reduction project, restrictive growth control (AID 706;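 active = growth inhibition above a set limit, 3 SD over mean compound inhibition, in both replicates, cut at about 43% in these data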;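 note: modified DeaD lifespan yeast strain shifted to restrictive glucose medium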). Conditions: OD615, 48 h, at 10 µM, active compounds read high. An outline of the steps:
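Buffer or medium: CSMM-D glucose medium. Material: genetically modified Saccharomyces cerevisiae, DeaD replicative lifespan assay strain. Times: 48 h compound exposure at 30 °C. Measured by: optical density at 615 nm.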

The nature of experiment [3]: viability gain of MRP-1-high H69AR cells under doxorubicin, pilot screen, MRP-1 activator project, CellTiter-Glo, duplicate (AID 807;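 active = viability increase at or above a cutoff of the median across tested compounds plus 3 SD, cut at about 8.5% in these data, passing the limit was not always enough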;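 note: compound pretreatment 18-22 h then 72 h combined with doxorubicin; 0% = doxorubicin alone and 100% = vehicle without doxorubicin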). Conditions: H69AR viability with doxorubicin, CellTiter-Glo luminescence; at 10 µM; active compounds read high. For orientation: ATP-based viability assays read luminescence as a measure of living cells.
A short description of experiment [4]: growth suppression of beta-catenin knockout HCT116, pilot screen, human colon tumor cells (AID 823;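 active = cell viability at or below a set limit in both duplicate runs, the limit being the all-compound median minus 4 SD, cut at about 23% in these data, passing the limit was not always enough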;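 note: 0% = wells killed by 20 µM Hyamine and 100% = untreated DMSO cell wells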). To be noted: CellTiter-Glo, 60 h, at 10 µM, active compounds read low.
Experiment [5] in a line: growth suppression of PTEN-deleted HCT116, pilot screen, cell-based, HCT116 clonal line, CellTiter-Glo (AID 824).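 Note: 0% = 20 µM Hyamine control and 100% = vehicle cell control.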 Conditions: 60 h, at 10 µM, active compounds read low.
Experiment [6] is described as follows: inhibitors of the yeast RAM network, pilot screen, dse1pr::URA3 reporter, 5-FOA selection (AID 869;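 active = inhibition over a set limit, the all-compound mean plus 3 SD, in both replicate runs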;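 note: 0% = DMSO wells with no growth and 100% = 10 µM 1-NA-PP1 with full growth; RAM network block rescues cells from 5-FOA so hits raise OD615 growth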). Conditions: S. cerevisiae dse1pr::URA3 5-FOA growth, OD615, 2 d; at 10 µM; active compounds read high; strain carries analog-sensitive mutant Cbk1 kinase.
Experiment [7] in a line: RAM signaling pathway blockade in yeast – S. cerevisiae, Pdr1DBD-CYC8 efflux-inhibited sensitized strain, primary screen (AID 1298;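 active = RAM network inhibition above 8.4% in each of two replicates, 3 SD over the compound average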;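 note: 0% = DMSO untreated cells without growth and 100% = 10 µM 1-NA-PP1 full growth; higher means more yeast growth rescued from 5-FOA killing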). Conditions: S. cerevisiae cbk1-as DSE1-URA3 strain, 5-FOA growth OD615, 2 d; at 50 µM; active compounds read high.

What is called viability is a read-out of living cells in per cent, often relative to untreated cells. By inhibition is commonly meant the relative decrease from the control value, in per cent. For `O=C(c1ccco1)N1CCN(C(=O)c2oc(=O)c3ccccc3c2-c2ccccc2)CC1`, the growth inhibition is -6.24% in experiment [1] and -4.58% in experiment [2]. In addition, in experiment [3], the viability increase was -1.47%. In addition, the viability in experiment [4] was 105%; in experiment [5], 98.5%. Besides, the inhibition in experiment [6] is 0.68%. In addition, in experiment [7], the RAM network inhibition was 3.83%.
Take `CCOC(=O)c1cc2c(n(-c3ccc(C)cc3)c1=O)CCCC2=O`: the growth inhibition in experiment [1] was -9.02%; in experiment [2] it was -16.6%. In experiment [3], the viability increase was -3.28%. For the same compound, the viability in experiment [4] is 99.3%; in experiment [5], 94.8%. Also, the inhibition in experiment [6] was 0.59%. Moreover, the RAM network inhibition in experiment [7] was 2.29%.
Turning to `COC(=O)C1=C(C)N2C(=O)CSC2=NC1c1ccc2c(c1)OCO2` (stereo unspecified), the growth inhibition in experiment [1] is 5.86%; in experiment [2], 53.2% (active). Also, the viability increase in experiment [3] is 0.55%. The viability is 93.3% in experiment [4] and 98.8% in experiment [5]. Further, in experiment [6], the inhibition is 0.03%. Moreover, the RAM network inhibition in experiment [7] was 0.78%.
For `CC(C)CC(NS(=O)(=O)c1ccc2c(c1)oc(=O)n2C)C(=O)NCc1cccnc1` (stereo unspecified), the growth inhibition in experiment [1] was -0.43%; in experiment [2] it was 15.8%. For the same compound, in experiment [3], the viability increase was -0.08%. Also, the viability in experiment [4] was 112%; in experiment [5] it was 98.9%. Moreover, the inhibition in experiment [6] was 1.82%. Also, the RAM network inhibition in experiment [7] was 0.99%.
For `O=C(Nc1ccccc1)N1CCN2C(=O)c3ccccc3C12c1ccccc1` (stereo unspecified), the growth inhibition is -7.51% in experiment [1] and -1.31% in experiment [2]. In experiment [3], the viability increase is -2.35%. For the same compound, the viability in experiment [4] is 89.9%; in experiment [5] it was 89.5%. Besides, the inhibition in experiment [6] was 1.29%. The RAM network inhibition in experiment [7] was 2.89%.
`O=c1cc(CSc2nnc(-c3ccccc3)o2)c2ccccc2[nH]1`: the growth inhibition was -4.87% in experiment [1] and -3.43% in experiment [2]. For the same compound, the viability increase in experiment [3] was 0.91%. Moreover, the viability was 99.2% in experiment [4] and 102% in experiment [5]. Further, in experiment [6], the inhibition is 2.32%. For the same compound, the RAM network inhibition in experiment [7] is 6.08%.
Take `O=C(CNS(=O)(=O)c1cccc2nsnc12)NC1CCCCC1`: the growth inhibition in experiment [1] was -8.49%; in experiment [2], -16.5%. In experiment [3], the viability increase was -1.47%. The figures for the viability in experiment [4] and in experiment [5] were 96.2% and 92.3%, respectively. For the same compound, in experiment [6], the inhibition was 1.06%. Also, the RAM network inhibition in experiment [7] is 1.3%.
`O=C(NCCN1CCN(C(=O)Nc2ccccc2)CC1)Nc1ccccc1`: the growth inhibition in experiment [1] was -18.1%; in experiment [2], -32.9%. In addition, the viability increase in experiment [3] was -0.62%. The viability in experiment [4] is 107%; in experiment [5] it was 94.8%. The inhibition in experiment [6] is 1.63%. Moreover, the RAM network inhibition in experiment [7] was 3%.
Take `Cc1cccc(OCc2nnc(SCC(=O)NCCc3ccccc3)o2)c1`: the growth inhibition was -3.83% in experiment [1] and -15.6% in experiment [2]. Moreover, in experiment [3], the viability increase is -1.67%. In addition, the viability in experiment [4] is 98%; in experiment [5], 95.2%. In addition, the inhibition in experiment [6] was 3.1%. In addition, the RAM network inhibition in experiment [7] is 1.99%.
For the compound `Cc1cc(NC(=O)CSc2c(C)[nH]c3ccccc23)no1`, the growth inhibition in experiment [1] was -11.4%; in experiment [2], -4.25%. Further, the viability increase in experiment [3] was -1.25%. Further, the viability was 104% in experiment [4] and 89.4% in experiment [5]. In addition, the inhibition in experiment [6] was 0.94%. For the same compound, the RAM network inhibition in experiment [7] is 4.64%.
For the compound `O=C(CCn1c(=O)oc2ccccc21)Nc1ccc2c(c1)OCCO2`, the growth inhibition in experiment [1] is -3.18%; in experiment [2], -9.54%. Further, the viability increase in experiment [3] is -3.68%. For the same compound, the viability in experiment [4] is 103%; in experiment [5] it was 96%. For the same compound, in experiment [6], the inhibition was 1.88%. In addition, in experiment [7], the RAM network inhibition is 3.61%.
For `O=C(Cn1cnc2c(cnn2-c2ccc(F)cc2)c1=O)NCCc1ccccc1`, the values for the growth inhibition in experiment [1] and in experiment [2] were -1.94% and -1.9%, respectively. For the same compound, in experiment [3], the viability increase was 1.69%. Besides, the viability is 97.6% in experiment [4] and 95.7% in experiment [5]. Also, the inhibition in experiment [6] is 3.04%. The RAM network inhibition in experiment [7] is 6.6%.
Consider `CCOc1ccccc1NC(=O)C1Cc2ccccc2CN1S(C)(=O)=O` (stereo unspecified), for which the growth inhibition in experiment [1] is -8.32%; in experiment [2] it was -7.46%. Also, the viability increase in experiment [3] was -5.66%. In addition, the viability in experiment [4] was 82.9%; in experiment [5] it was 80.6%. Further, in experiment [6], the inhibition is 0.37%. In addition, the RAM network inhibition in experiment [7] is 3%.
Turning to `Cn1c(Cn2c(=O)sc3ccccc32)nnc1SCC(=O)NCCc1ccccc1`, the results for the growth inhibition in experiment [1] and in experiment [2] were -10% and -16.2%, respectively. Besides, the viability increase in experiment [3] was -0.09%. The viability in experiment [4] was 100%; in experiment [5], 105%. Besides, in experiment [6], the inhibition is 2.5%. For the same compound, in experiment [7], the RAM network inhibition was 3.42%.
`CCn1cc(C(=O)N2CCN(Cc3ccc4c(c3)OCO4)CC2)c2cc(OC)c(OC)cc2c1=O`: the growth inhibition in experiment [1] is -9.86%; in experiment [2] it was -27.3%. The viability increase in experiment [3] is -5.64%. The viability in experiment [4] was 96.1%; in experiment [5] it was 85.9%. Moreover, the inhibition in experiment [6] was 0.125%. In addition, in experiment [7], the RAM network inhibition was 2.76%.
On to `C=CCSc1nnc2c(n1)[nH]c1c(C)cccc12`, for which the growth inhibition in experiment [1] was -27.3%; in experiment [2] it was 3.13%. Besides, the viability increase in experiment [3] was -5.97%. Moreover, the viability is 64.6% in experiment [4] and 65.6% in experiment [5]. The inhibition in experiment [6] is 1.71%. Further, the RAM network inhibition in experiment [7] was 5.38%.
`CCOC(=O)N1CCC(N2CC34C=CC(O3)C(C(=O)Nc3ccc(C(C)C)cc3)C4C2=O)CC1` (stereo unspecified): the values for the growth inhibition in experiment [1] and in experiment [2] were 2.48% and -7.2%, respectively. Also, the viability increase in experiment [3] was 3.15%. For the same compound, the viability in experiment [4] is 102%; in experiment [5], 99.6%. Further, the inhibition in experiment [6] was 0.27%. Also, the RAM network inhibition in experiment [7] is -0.37%.
Take `COCC(C)NC(=O)NC1(C(F)(F)F)Oc2ccc(Cl)cc2O1` (stereo unspecified): the growth inhibition in experiment [1] is -10%; in experiment [2], -25.1%. Moreover, the viability increase in experiment [3] was -5.78%. Moreover, the viability was 32.7% in experiment [4] and 38% in experiment [5]. Further, the inhibition in experiment [6] was 0.985%. Besides, in experiment [7], the RAM network inhibition is 4.1%.

The values above are taken from PubChem BioAssay.
